Source: ChEMBL document CHEMBL1955801, “Synthesis, biological evaluation and molecular investigation of fluorinated peroxisome proliferator-activated receptors α/γ dual agonists” (Bioorg Med Chem, 2012)
Calls of active or inactive are those of the source. The rule behind the calls is not given here.

Legend:
[1] = molecular target: T1, Peroxisome proliferator-activated receptor alpha (Homo sapiens) (UniProt Q07869); assay: Agonist activity at GAL4-tagged human PPARalpha ligand binding domain expressed in HepG2 cells assessed as transactivation after 20 hrs by beta-galactosidase reporter gene assay relative to Wy-14643; assay type: cell-based
T1 sequence (whole entry): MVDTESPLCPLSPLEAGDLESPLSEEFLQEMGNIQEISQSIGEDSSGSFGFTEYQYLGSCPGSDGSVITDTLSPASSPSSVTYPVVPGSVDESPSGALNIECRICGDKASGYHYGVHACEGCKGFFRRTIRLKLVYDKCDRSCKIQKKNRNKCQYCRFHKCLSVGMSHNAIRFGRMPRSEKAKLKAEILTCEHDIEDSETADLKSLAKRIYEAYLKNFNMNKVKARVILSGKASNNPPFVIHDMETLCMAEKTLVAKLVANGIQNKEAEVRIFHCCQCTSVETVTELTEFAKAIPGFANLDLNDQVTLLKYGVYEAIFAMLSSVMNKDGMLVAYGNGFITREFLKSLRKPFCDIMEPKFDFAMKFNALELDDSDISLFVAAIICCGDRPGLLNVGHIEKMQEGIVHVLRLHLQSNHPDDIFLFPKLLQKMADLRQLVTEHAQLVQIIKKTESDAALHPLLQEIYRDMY
Procedure, shortened: (§1)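 HepG2 cells were grown in MEM with 10% heat-inactivated FBS and penicillin/streptomycin at 37 °C in 5% CO2. They were seeded at 10^5 cells/well in triplicate and calcium-phosphate transfected 24 h later with GAL4-PPARα LBD (30 ng), pGAL5TKpGL3 luciferase reporter (100 ng) and pCMVβgal (250 ng). Ligands were applied for 20 h. Luciferase was read with β-galactosidase measured alongside. Wy-14,643 was the reference. Experiments were repeated at least twice.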

[2] = molecular target: T2, Peroxisome proliferator-activated receptor gamma (Homo sapiens, UniProt P37231); assay: Agonist activity at GAL4-tagged human PPARgamma ligand binding domain expressed in HepG2 cells assessed as transactivation after 20 hrs by beta-galactosidase reporter gene assay; assay type: cell-based
T2 sequence (P37231 whole entry): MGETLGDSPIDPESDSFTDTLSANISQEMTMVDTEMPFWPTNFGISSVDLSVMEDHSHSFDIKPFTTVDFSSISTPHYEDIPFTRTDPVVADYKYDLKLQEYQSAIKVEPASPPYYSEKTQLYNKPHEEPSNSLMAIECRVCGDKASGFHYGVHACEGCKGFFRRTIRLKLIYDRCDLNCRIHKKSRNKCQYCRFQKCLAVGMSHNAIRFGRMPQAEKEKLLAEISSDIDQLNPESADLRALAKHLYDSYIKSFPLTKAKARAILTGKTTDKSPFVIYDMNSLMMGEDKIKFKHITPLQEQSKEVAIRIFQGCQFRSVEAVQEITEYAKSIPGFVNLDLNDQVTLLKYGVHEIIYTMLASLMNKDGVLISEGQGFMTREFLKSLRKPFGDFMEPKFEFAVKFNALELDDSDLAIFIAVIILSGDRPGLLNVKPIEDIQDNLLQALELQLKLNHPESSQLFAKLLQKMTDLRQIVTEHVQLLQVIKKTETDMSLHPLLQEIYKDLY

[3] = molecular target: T3, Peroxisome proliferator-activated receptor alpha (Homo sapiens, UniProt Q07869); assay: Agonist activity at GAL4-tagged human PPARalpha ligand binding domain expressed in HepG2 cells assessed as transactivation after 20 hrs by beta-galactosidase reporter gene assay; assay type: cell-based
T3 sequence (Q07869 whole entry): T1 sequence (whole entry)
Procedure, shortened: as §1, with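 “alongside.” for “alongside. Wy-14,643 was the reference.”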

[4] = molecular target: T4, Peroxisome proliferator-activated receptor gamma (Homo sapiens) (UniProt P37231); assay: Agonist activity at GAL4-tagged human PPARgamma ligand binding domain expressed in HepG2 cells assessed as transactivation after 20 hrs by beta-galactosidase reporter gene assay relative to pioglitazone; assay type: cell-based
T4 sequence (whole entry): T2 sequence (P37231 whole entry)
Procedure, shortened: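 HepG2 cells were cultured in MEM with 10% heat-inactivated FBS at 37 °C in 5% CO2 and seeded at 10^5 cells/well in triplicate. After 24 h they were calcium-phosphate transfected with GAL4-PPARγ LBD (30 ng), pGAL5TKpGL3 luciferase reporter (100 ng) and pCMVβgal (250 ng). Cells were treated with ligands for 20 h. Luciferase and β-galactosidase activities were measured in extracts. Pioglitazone was the reference. Experiments were run at least twice.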

[5] = molecular target: T3, Peroxisome proliferator-activated receptor alpha; assay: Agonist activity at GAL4-tagged human PPARalpha ligand binding domain expressed in HepG2 cells assessed as transactivation at 5 to 10 uM after 20 hrs by beta-galactosidase reporter gene assay; assay type: cell-based
[6] = molecular target: T1, Peroxisome proliferator-activated receptor alpha (Homo sapiens); conditions: HepG2, 5 to 10 uM
[7] = molecular target: T4, Peroxisome proliferator-activated receptor gamma (Homo sapiens); conditions: HepG2, 5 to 10 uM
[8] = molecular target: T2, Peroxisome proliferator-activated receptor gamma; assay: Agonist activity at GAL4-tagged human PPARgamma ligand binding domain expressed in HepG2 cells assessed as transactivation at 5 to 10 uM after 20 hrs by beta-galactosidase reporter gene assay; assay type: cell-based

| SMILES | Emax [1] | EC50 [2] | EC50 [3] | Emax [4] | EC50 [5] | Emax [6] | Emax [7] | EC50 [8] |
| --- | --- | --- | --- | --- | --- | --- | --- | --- |
| O=C(O)[C@H](Cc1ccccc1)Oc1cccc(C(F)(F)F)c1 | 71% | 15.9 µM | 9.8 µM | 44% |  |  |  |  |
| O=C(O)C(Cc1ccccc1F)Oc1ccc(Cl)cc1 (racemic) | 66% | 4.9 µM | 6.6 µM | 59% |  |  |  |  |
| O=C(O)[C@H](Cc1ccccc1)Oc1ccc(Cl)cc1F | 101% | 2.5 µM | 2.2 µM | 84% |  |  |  |  |
| O=C(O)C(Cc1cccc(F)c1)Oc1ccc(Cl)cc1 (racemic) | 65% | 3.5 µM | 5.1 µM | 52% |  |  |  |  |
| O=C(O)C(Cc1ccccc1)Oc1ccccc1F (racemic) | 36% | 19 µM | 22.3 µM | 26% |  |  |  |  |
| O=C(O)[C@H](Cc1ccccc1)Oc1ccc(Cl)cc1 | 90% | 9.6 µM | 4.9 µM | 77% |  |  |  |  |
| O=C(O)C(Cc1ccccc1)Oc1ccc(Cl)c(F)c1 (stereo not given) | 51% | 14.1 µM | 6.5 µM | 40% |  |  |  |  |
| O=C(O)C(Oc1cccc(C(F)(F)F)c1)c1ccc(Cl)cc1 (stereo not given) |  | 10 µM |  | 13% | Not Active | inactive |  |  |
| O=C(O)[C@H](Cc1ccc(Cl)cc1)Oc1ccc(Cl)cc1F | 76% | 0.5 µM | 1 µM | 70% |  |  |  |  |
| O=C(O)C(Oc1ccc(Cl)cc1F)c1ccc(Cl)cc1 (stereo not given) | 38% | 16.4 µM | 10.3 µM | 24% |  |  |  |  |
| O=C(O)C(Cc1ccccc1)Oc1ccccc1C(F)(F)F (racemic) |  | 30 µM |  | 13% | Not Active |  |  |  |
| Cc1cccc(Nc2cc(Cl)nc(SCC(=O)O)n2)c1C [PIRINIXIC ACID] |  |  |  |  |  |  | inactive | Not Active |
| O=C(O)C(Cc1cccc(F)c1)Oc1ccc(Cl)cc1F (racemic) | 101% | 2.4 µM | 4.5 µM | 83% |  |  |  |  |
| O=C(O)[C@H](Cc1ccccc1)Oc1ccc(C(F)(F)F)cc1 | 81% |  |  | 59% |  |  |  |  |
| O=C(O)C(Cc1ccc(F)cc1)Oc1ccc(Cl)cc1 (racemic) | 66% | 5.2 µM | 5.4 µM | 57% |  |  |  |  |
| CCc1ccc(CCOc2ccc(CC3SC(=O)NC3=O)cc2)nc1 (stereo not given) [PIOGLITAZONE] |  |  |  |  | Not Active | inactive |  |  |
| O=C(O)C(Cc1ccccc1)Oc1ccc(Cl)c(C(F)(F)F)c1 (stereo not given) | 59% | 5.8 µM | 2.5 µM | 21% |  |  |  |  |
| O=C(O)C(Cc1ccccc1)Oc1cccc(F)c1 (racemic) | 57% | 41 µM | 21 µM | 33% |  |  |  |  |
| O=C(O)[C@H](Cc1ccccc1)Oc1ccc(F)cc1 | 55% | 35.2 µM | 24.8 µM | 58% |  |  |  |  |
| O=C(O)C(Oc1ccc(Cl)cc1F)c1ccccc1 (stereo not given) | 88% | 32 µM | 19 µM | 11% |  |  |  |  |
| O=C(O)C(Cc1ccc(Cl)cc1)Oc1ccc(Cl)cc1F (racemic) | 76% | 0.9 µM | 1.4 µM | 69% |  |  |  |  |
| O=C(O)C(Cc1cccc(F)c1)Oc1ccccc1C(F)(F)F (racemic) |  | 11.6 µM |  | 20% | Not Active |  |  |  |
